Bioassay records from PubChem.
This is a sample that favours compounds with a hit; in the whole collection about 7.6% have one here.
Jurkat tox 60K = cytotoxicity toward Jurkat T cells, primary screen, cytotoxicity control, cell-based, Jurkat E6.1, 60K MLSMR library; Jurkat E6.1 viability, ATP luminescence, 48 h; inhibition, % at 4 µM; 56,000 compounds, 1.2% hits; AID 463, 2006;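 active = inhibition above the mean inhibition of all tested compounds plus 3 SD, cut at about 28% in these data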
M1 agonist = M1 muscarinic receptor agonists, primary screen, CHO-M1 cells, Fluo-4 calcium, agonist mode | Muscarinic acetylcholine receptor M1 | Fluo-4 calcium fluorescence; active compounds read high | B-score at 10 µM | 64,000 compounds, 3% hits | AID 626, 2007;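 active = fluorescence rise, raw or as B-score row- and column-corrected plate score, outside the 99.7% band of its plate's samples, either direction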
D1 mod = D1 CRE-luciferase signal change, two-sided – cell-based, HEK293 D1, dopamine EC30, D1 allosteric modulator project, primary screen; D(1A) dopamine receptor (Homo sapiens), P21728; dopamine EC30 potentiation; actives deviate in either direction; B-score at 10 µM; 58,000 compounds, 5.9% hits; AID 641, 2007;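 active = luminescence count or its row- and column-corrected plate score outside the 99.7% band of the plate's sample wells, on either side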
HEK293 NFkB inh = inhibitors of PMA/ionomycin-induced NF-kB reporter, primary screen, antigen receptor NF-kB inhibitor project, cell-based, HEK-293 luciferase reporter, luminescence | inhibition, % at 3 µM | 62,000 compounds, 0.21% hits | AID 465, 2006 | HEK-293 NF-kB luciferase reporter;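 active = inhibition above the mean of all tested compounds plus 3 SD, cut at about 40% in these data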;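 also: 0% = stimulated DMSO wells and 100% = 10 µM reference inhibitor 5653914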
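Signal: luciferase luminescence; Material: HEK-293 cells with stable firefly luciferase reporter driven by four HIV NF-kB elements; Probe or stimulus: PMA with ionomycin; Replication: tested once; Times: 1 h compound pretreatment, then 16 h stimulation at 37 °C, 5% CO2; Benchmarks: DMSO and 10 µM reference inhibitor; Evaluation: per-plate % inhibition versus controls.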
M1 antagonist = antagonists of rat M1 muscarinic receptor | B-score at 10 µM | AID 628, 2007 | CHO-M1 cells, Fluo-4 calcium, ACh EC80 antagonist mode; active compounds read low | 64,000 compounds, 3.4% hits;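 active = calcium fluorescence response, raw or row-and-column corrected B-score, differing from the plate sample mean either way at a set confidence level, mostly lower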
hDAT+cocaine = changed hDAT dopamine uptake under cocaine IC80, either direction, primary screen, cocaine antagonist project, cell-based, LLC-PK1 hDAT, [14C]-dopamine uptake, MLSMR; B-score at 10 µM; Sodium-dependent dopamine transporter (Homo sapiens), Q01959; LLC-PK1 hDAT cells, [14C]-dopamine uptake with cocaine IC80; actives deviate in either direction; 110,000 compounds, 1.3% hits;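 active = Z score or B-score, a plate-position-corrected score, falls beyond the plate's 99.7% confidence bounds, in either direction; inactive = both scores lie inside the 99.7% bounds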;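 also: scored against the spread of the other compound wells on the same plate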
Target sequence (Q01959 whole entry, looked up): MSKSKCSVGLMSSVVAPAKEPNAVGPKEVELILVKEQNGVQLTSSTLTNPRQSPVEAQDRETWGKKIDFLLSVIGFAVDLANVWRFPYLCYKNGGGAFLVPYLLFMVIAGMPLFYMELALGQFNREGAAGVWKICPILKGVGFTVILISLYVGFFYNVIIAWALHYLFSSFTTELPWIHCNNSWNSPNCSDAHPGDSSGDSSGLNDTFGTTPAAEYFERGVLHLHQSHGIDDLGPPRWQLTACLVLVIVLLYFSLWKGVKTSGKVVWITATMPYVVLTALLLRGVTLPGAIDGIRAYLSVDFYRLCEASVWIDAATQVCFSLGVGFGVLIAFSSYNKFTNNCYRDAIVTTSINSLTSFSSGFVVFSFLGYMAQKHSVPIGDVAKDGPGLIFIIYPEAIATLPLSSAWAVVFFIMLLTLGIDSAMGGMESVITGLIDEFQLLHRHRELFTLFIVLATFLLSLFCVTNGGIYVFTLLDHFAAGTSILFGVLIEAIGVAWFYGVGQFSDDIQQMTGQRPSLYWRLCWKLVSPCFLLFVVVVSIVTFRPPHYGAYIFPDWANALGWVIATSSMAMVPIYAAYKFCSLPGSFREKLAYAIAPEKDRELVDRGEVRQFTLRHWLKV
Numbers without * were called inactive; . = not tested or not shown.

SMILES | Jurkat tox 60K | M1 agonist | D1 mod | HEK293 NFkB inh | M1 antagonist | hDAT+cocaine
COc1ccccc1-c1nnc2sc(C3CCCCC3)nn12 | . | 0.49 | . | . | 0.31 | 1.8*
Cc1ccc2oc(=O)cc(CN3CCOCC3)c2c1 | 3 | 1.2 | 1.4 | 24 | 2.1 | -0.32
CC(C)OC(=O)c1nn2c(C(F)(F)F)cc(-c3ccc(Br)o3)nc2c1Br | . | 9.7* | . | . | -0.0099 | -0.9
C=CCOC(=O)C1=C[C@@H](c2coc3ccccc3c2=O)C[C@@H](OCCCCO)O1 | . | . | . | . | . | 2.8*
Cc1nnc(SCC(=O)Nc2ccc(Br)cn2)[nH]c1=O | 4 | 0.2 | -0.93 | 11 | 1* | 0.0092
O=C(C1CCN(c2nnc(N3CCCC3=O)s2)CC1)N1CCN(Cc2ccc3c(c2)OCO3)CC1 | 7 | -1.4 | -0.065 | 11 | -0.31 | 2.5
C=CCn1cnc2c(c1=O)c1nc3ccccc3nc1n2/N=C/c1ccccn1 | -1 | 8.1* | 2.2 | 22 | -4.1* | .
Cc1cccc(-c2c3c(=O)n(C)c(=O)n(C)c3c3nnc4ccccc4n23)c1 | 2 | 5.2* | 2.2 | 2 | -0.85 | .
Cc1ccc(CC2C(=O)N(CC(=O)O)C(=O)C2C)cc1 (stereo not drawn) | . | . | . | . | . | -0.16
CCN(CC)CCNC(=O)c1ccc2c(=O)n(CCc3ccccc3)c(=O)[nH]c2c1 | . | -0.0048 | -3.1* | 6 | -0.17 | 1.2
Cc1ccc(-c2nc(-c3ccccc3)no2)c(Cl)c1 | -2 | 0.042 | -8.7* | 24 | 0.017 | 0.097
COc1ccc(CNC(=O)C2CCCN(c3nc4ccccc4o3)C2)c(OC)c1 (stereo not drawn) | -3 | -0.079 | 0.43 | 1 | 0.099 | 1.8
CCOC(=O)N1CCN(c2ncnc3c2oc2nc(C)c4c(c23)CC(C)(C)OC4)CC1 | -4 | -0.11 | 1.7 | 12 | -0.1 | .
COc1ccc(-n2ncc3c(NCC(C)C)ncnc32)cc1 | 11 | 1.6 | -4.2* | -52 | 1.6 | 0.49
Cn1c(SCC(=O)N2c3ccccc3Sc3ccc(Cl)cc32)nnc1-c1ccco1 | 7 | -0.46 | 2.1 | 11 | -0.43 | 0.011
CCOc1ccc2cc(C#N)c(SCC(=O)N3CCCC3)nc2c1 | 5 | 1.8 | 2 | 1 | 0.52 | .
CCCCn1c(CN2CCN(c3ccc(F)cc3)CC2)nc2c1c(=O)n(C)c(=O)n2C | 0 | -0.41 | -2.6* | 19 | 0.23 | 0.24
CCC(=O)Nc1ccc2oc(-c3cccc(C)c3)nc2c1 | 8 | -1.2 | -3.4* | -34 | -0.36 | -0.32
O=C1[C@@H]2C(c3ccccc3Cl)=NO[C@@H]2C(=O)N1Cc1ccccc1 | -3 | 0.0073 | 0.049 | 14 | 0.012 | 0.79
Cc1nc(SCC(=O)Nc2ccc(N3CCOCC3)cc2)nc(C)c1C | . | . | . | . | . | 0.23
CCCc1ccc(OCc2ccc(C(=O)N3CCN(c4ccccn4)CC3)o2)c(OC)c1 | 2 | 5.5* | -0.075 | -13 | -0.69 | 0.66
COC(=O)c1ccc(CNC(=O)CNc2cc(C(F)(F)F)ccc2N2CCOCC2)cc1 | -7 | 0.033 | 1.6 | 17 | -0.021 | -0.13
COCCOC(=O)c1[nH]c2c(c1C)C(=O)CC(c1ccco1)C2 (stereo not drawn) | 92* | -1.4 | 3 | 39 | -0.026 | -0.012
N#CCCN1CCNCC1 | . | . | . | . | . | -0.56
Cc1ccc(-c2nc(SCC(=O)NCC3CCCO3)c(-c3ccc(Cl)cc3)[nH]2)cc1 (stereo not drawn) | . | . | . | . | . | -1
SMILES | Jurkat tox 60K | M1 agonist | D1 mod | HEK293 NFkB inh | M1 antagonist | hDAT+cocaine
CCOC(=O)c1sc(=NC(=O)c2ccc(S(=O)(=O)N3CCOCC3)cc2)n(C)c1C | 3 | 0.51 | 0.011 | 14 | -0.37 | .
COc1ccc(C2C=C(c3ccc(Br)s3)Nc3ncnn32)cc1OC (stereo not drawn) | 13 | 120* | -0.075 | 21 | -0.0059 | -0.052
Cc1cc(NC(=O)CCCS(=O)(=O)c2nc(-c3cccs3)cc(C(F)(F)F)n2)no1 | 100* | 0.91 | 0.12 | -2 | -0.05 | -0.39
O=C(c1cnn2c(C(F)(F)F)cc(-c3ccc4c(c3)OCO4)nc12)N1CCCCC1 | 1 | 0.014 | 2.3 | -6 | -1.2 | 0.011
COc1ccc(C(=O)c2coc3ccc(O)c(CN4CCCCC4)c23)cc1 | 2 | 0.17 | -0.46 | 8 | -0.69 | 3.5*
COc1cc2nc(NC(=O)c3ccc(Cl)cc3)[nH]c(=O)c2cc1OC | -8 | 0.095 | -0.4 | 1 | 0.024 | 1.1
Cc1ccc(/C=[N+](/[O-])C2SC(=S)N(C)C2(C)C)cc1 (stereo not drawn) | . | . | . | . | . | -0.25
CC1CCCCC1NS(=O)(=O)c1ccc(S(=O)(=O)N2CCCC2)cc1 (stereo not drawn) | 10 | -0.42 | 0.99 | 9 | -1.4 | -5*
CC(C)(C)C(=O)Nc1ccccc1C(=O)Nc1cc(Cl)ccc1Cl | . | . | . | . | . | -1.7
Nc1nnnn1/N=C/C(Br)=C/c1ccccc1 | 84* | 0.081 | 0.23 | 10 | -0.63 | 0.24
O=C(NC1CC1)C1=C[C@@H](c2csc3ccccc23)C[C@@H](OCc2ccc(CO)cc2)O1 | . | . | . | . | . | -0.0068
CCn1c(=O)cc(SCC(=O)NCCCN2CCN(c3ccccc3F)CC2)c2ccccc21 | 15 | -0.16 | -3.5* | 20 | -1.5 | 0.28
C=CCc1c(C)c(C#N)c2nc3ccccc3n2c1NCCN(C)C | 6 | -0.068 | -0.85 | 27 | -0.62 | 2.7*
CCCCC(=O)OCCNC(=O)c1cc2ccccc2oc1=O | -5 | -0.97 | -0.0026 | 13 | -0.58 | 0.093
CC1(C)Cc2ccccc2-c2nnc(SCC(=O)N3CCN(c4ccccc4)CC3)n21 | 10 | 3.3* | -0.91 | 13 | -0.5 | 1.7
Cc1c(O)c(CN2CCCCC2)cc2c3c(c(=O)oc12)CCC3 | . | 0.0079 | 1.4 | . | -0.17 | -0.13
NC1=NC2(CCCCC2)N=C(Nc2ccc(F)cc2F)N1 | . | . | . | . | . | -0.17
CC(=O)NCc1c(Cl)cccc1-n1cccc1 | . | . | . | . | . | -0.083
Cc1nnc(SCCn2c(N3CCC(C)CC3)nc3c2c(=O)[nH]c(=O)n3C)s1 | 4 | 0.93 | -0.17 | 9 | 0.92 | 0.8
CCN1CCN(Cc2nc3c(c(=O)n(C)c(=O)n3C)n2CCc2ccccc2)CC1 | 1 | 0.061 | 0.49 | 7 | 0.83 | -3*
CC(O)[C@H]1CN=C(N)N1CCCCC1CCCCC1 (stereo partly drawn) | . | . | . | . | . | -4.7*
CN(C)c1ccc(C2=NOC(CN3C(=O)c4ccccc4S3(=O)=O)C2)cc1 (stereo not drawn) | 4 | 0.31 | -5.7* | -36 | 0.073 | 0.51
O=C(Nc1ccccc1)N(CCc1nc2ccccc2[nH]1)C1CCCC1 | 0 | 2.3* | . | 2 | -0.012 | -0.2
CCCNC(=O)Cn1cnc2sc(C(=O)N3CCN(c4ccc(F)cc4)CC3)c(C)c2c1=O | . | . | . | . | . | -0.83
COc1ccc(C2C(C(N)=O)=C(C)Nc3nc(-c4ccccc4OC)nn32)cc1OC (stereo not drawn) | -2 | -0.4 | -1.4 | 14 | 0.044 | -0.073
COc1ccc(-c2nnn(CC(=O)N(C3CCCCC3)C(C)C(=O)NC3CCCC3)n2)cc1OC (stereo not drawn) | 4 | 0.14 | 3.3 | 6 | 0.11 | 1.5
CCN(CC)S(=O)(=O)c1ccc(/C(O)=C(\C#N)c2nc3ccccc3n2C)cc1 | 0 | 2.1 | -2.2* | 11 | -0.11 | 1.7
Cc1c(C(=O)N2CC(C)OC(C)C2)sc2nc(-c3ccc(F)cc3)cn12 (stereo not drawn) | 3 | -0.4 | -3* | -5 | 0.34 | .
